EP2 modulator = EP2 receptor modulators, cAMP readout, primary screen, cell-based, HTRF cAMP, PGE2 stimulation. induction, % at 25 µM. EP2-expressing cells, cAMP HTRF FRET, PGE2 co-stimulation. 260,000 compounds, 0.83% hits. Prostaglandin E2 receptor EP2 subtype (Homo sapiens), P43116. AID 940, 2007;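 active = compounds whose cAMP rise, as percent of the full-agonist control response, exceeds 60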;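 note: rat C6 glioma line stably carrying human EP2 under a CMV promoter; the protocol text gives 20 µM as final concentration; 100% = response of wells given 1 µM PGE2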
NPY2 pot ag = NPY-Y2 potentiators or agonists, primary screen, cell-based; AID 1359, 2008; cells expressing NPY-Y2, potentiator/agonist read-out; Neuropeptide Y receptor type 2 (Homo sapiens), P49146; 220,000 compounds, 0.45% hits; activation, % at 3.6 µM; in the data active = activation above about 27%;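 note: cells stimulated with NPY near EC25 plus isoproterenol at EC100; 0% = vehicle plus submaximal agonist and 100% = vehicle plus saturating agonist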
Target sequence (P49146 whole entry, looked up): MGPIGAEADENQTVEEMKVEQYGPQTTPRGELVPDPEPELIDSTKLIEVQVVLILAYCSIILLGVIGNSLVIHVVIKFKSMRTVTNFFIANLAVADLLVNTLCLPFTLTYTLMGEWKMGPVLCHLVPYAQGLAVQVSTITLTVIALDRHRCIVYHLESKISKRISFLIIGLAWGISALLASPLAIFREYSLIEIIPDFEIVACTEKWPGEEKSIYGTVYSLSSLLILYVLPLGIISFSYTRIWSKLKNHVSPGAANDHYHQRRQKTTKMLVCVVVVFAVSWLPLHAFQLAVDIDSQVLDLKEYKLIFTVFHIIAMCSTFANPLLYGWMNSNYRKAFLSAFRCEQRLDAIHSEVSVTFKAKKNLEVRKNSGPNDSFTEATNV
NPY-Y1 antag = NPY-Y1 receptor antagonists, primary screen, cell-based. Neuropeptide Y receptor type 1 (Homo sapiens), P25929. HEK293-CNG Y1 cells, membrane potential fluorescence; NPY at EC95, then isoproterenol. inhibition, % at 3.6 µM. 200,000 compounds, 1% hits. AID 1040, 2008;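 active = inhibition above the campaign mean inhibition of all tested compounds plus 3 SD, cut at about 20% in these data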;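 note: 0% = DMSO wells given NPY plus isoproterenol and 100% = isoproterenol alone without NPY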
Target sequence (P25929 whole entry, looked up): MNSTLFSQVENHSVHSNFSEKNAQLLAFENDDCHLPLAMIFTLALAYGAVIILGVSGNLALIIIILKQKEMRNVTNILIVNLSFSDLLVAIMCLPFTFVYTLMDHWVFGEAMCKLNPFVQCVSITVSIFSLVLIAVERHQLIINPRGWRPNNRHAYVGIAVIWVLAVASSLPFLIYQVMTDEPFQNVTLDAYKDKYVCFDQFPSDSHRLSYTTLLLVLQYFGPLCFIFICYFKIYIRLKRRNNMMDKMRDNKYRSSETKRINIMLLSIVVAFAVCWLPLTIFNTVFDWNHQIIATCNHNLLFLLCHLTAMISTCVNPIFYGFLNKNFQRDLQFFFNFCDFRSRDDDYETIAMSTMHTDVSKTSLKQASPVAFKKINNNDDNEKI
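Benchmarks – high control isoproterenol alone, low control NPY with isoproterenol · Material – HEK293 Y1/CNG channel cell line · Times – dye 3 h, compound 60 min room temperature, stimulation 45 min · Probe or stimulus – NPY (25 nM), isoproterenol (1 µM), Ro 20-1724 (25 µM) · Evaluation – % inhibition of NPY effect · Signal – fluorescence, membrane potential probe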
NPY1 pot ag = NPY-Y1 receptor potentiators or agonists, primary screen, cell-based | Neuropeptide Y receptor type 1 (Homo sapiens), P25929 | NPY-Y1 expressing cells, potentiator/agonist activation | activation, % at 3.6 µM | 220,000 compounds, 0.37% hits; in the data active = activation above about 33%, passing the limit was not always enough;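 note: cells stimulated with NPY at EC10 then isoproterenol at EC100; 0% = low agonist plus stimulus and 100% = saturating agonist plus stimulus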
PGE2 EP2 inh = human EP2 receptor antagonists, primary screen, TR-FRET cAMP, C6 glioma cells | inhibition, % at 25 µM | C6 glioma cells expressing human EP2; cells stimulated with saturating PGE2 | Prostaglandin E2 receptor EP2 subtype (Homo sapiens), P43116 | 260,000 compounds, 0.52% hits | AID 1422, 2008;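 active = percent inhibition above 40 after rounding to a whole number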;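 note: rat C6 glioma host cells with rolipram phosphodiesterase inhibitor present; the protocol text gives 20 µM as final concentration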
NPY-Y2 antag = NPY-Y2 receptor antagonists, primary screen, cell-based; NPY-Y2 expressing cells, antagonist mode; inhibition, % at 2.7 µM; 140,000 compounds, 0.99% hits; AID 793, 2007; in the data active = inhibition above about 17%;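 note: 0% = vehicle with agonist challenge and 100% = reference antagonist with challenge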
NPY-Y2 confirm = NPY-Y2 potentiators or agonists, confirmation, cell-based; 450 compounds, 20% hits; activation, % at 3.6 µM; cell-based NPY-Y2 potentiator/agonist assay; shares compounds with NPY2 pot ag; in the data active = activation above about 33%
NPY-Y1 counter = NPY-Y1 potentiators or agonists, counter-screen for NPY-Y2 potentiator project, cell-based, fluorescence. shares compounds with NPY2 pot ag. Y1 HEK293-CNG cells, membrane potential fluorescence. activation, % at 3.6 µM. 450 compounds, 20% hits. AID 1651, 2009; in the data active = activation above about 45%;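 note: cells stimulated with submaximal NPY then isoproterenol with phosphodiesterase inhibitor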
NPY-Y1 agonist 2 = NPY-Y1 direct agonists, selectivity assay for NPY-Y2 potentiator project, cell-based, fluorescence | AID 1702, 2009 | activation, % at 3.6 µM | 450 compounds, 37% hits | HEK293 Y1-CNGC, membrane potential fluorescence, agonism | shares compounds with NPY2 pot ag;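 active = activation above the mean of DMSO-only control wells plus 3 SD, cut at about 18% in these data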;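 note: cells stimulated with 1 µM isoproterenol plus the PDE inhibitor Ro 20-1724; 0% = isoproterenol with DMSO and no NPY and 100% = 40 nM NPY; Y1 agonists lower the membrane potential dye signal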
CNGC inhibitor = CNGC cAMP sensor activity inhibitors, counter-screen for NPY-Y2 potentiator project, cell-based, HEK293-CNG parental, membrane potential fluorescence; shares compounds with NPY2 pot ag; isoproterenol cAMP; inhibition, % at 3.6 µM; 450 compounds, 32% hits;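 active = inhibition above the control-well mean plus 3 SD of those wells, cut at about 22% in these data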;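 note: 0% = DMSO with isoproterenol and 100% = DMSO without isoproterenol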
Y2 agonist ctr = NPY-Y2 direct agonists, counter-screen for NPY-Y2 potentiator project, cell-based, fluorescence; 450 compounds, 56% hits; AID 1710, 2009; HEK293 Y2/CNGC cells, membrane potential fluorescence, agonist mode; activation, % at 3.6 µM; shares compounds with NPY2 pot ag;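 active = activation above the mean of solvent-only control wells plus 3 SD, cut at about 10% in these data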;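 note: cells stimulated by isoproterenol with no NPY added so direct agonism is tested; 0% = DMSO with isoproterenol alone and 100% = NPY at EC100 plus isoproterenol; agonism lowers probe fluorescence through less cAMP and CNG channel opening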
Numbers without * were called inactive; x = no result given. The list is not random: actives were taken first. Their share in the collection is about 2.8%.

SMILES	EP2 modulator	NPY2 pot ag	NPY-Y1 antag	NPY1 pot ag	PGE2 EP2 inh	NPY-Y2 antag	NPY-Y2 confirm	NPY-Y1 counter	NPY-Y1 agonist 2	CNGC inhibitor	Y2 agonist ctr
Cc1nn(-c2ccccc2)nc1C(=O)c1c(C)[nH]n(-c2ccccc2)c1=O	-16.6	64.9*	x	-21.5	4.7	x	-19.8	-12.8	-5.9	-12.8	-4.7
CC(=O)CSc1nc2c(c(=O)n(C)c(=O)n2C)n1Cc1ccc(C)cc1	11.3	x	x	x	9.2	x	x	x	x	x	x
CCCn1c(SCC(=O)c2ccc(Cl)cc2)nc2c1c(=O)[nH]c(=O)n2C	-24.6	x	x	x	4.0	x	x	x	x	x	x
CN1CCN(c2ccc(NC(=O)c3sc4ccccc4c3Cl)cc2)CC1	-32.9	8.8	0.0	16.6	6.3	x	x	x	x	x	x
COc1ccc(Cl)cc1NS(=O)(=O)c1cc(Cl)ccc1OC	8.7	33.2*	-5.7	43.4	5.6	-2.3	24.0	37.8	28.7*	25.6*	31.6*
CC(C)c1ccc(NS(=O)(=O)c2ccc3[nH]cc(C(=O)N4CCC(C(N)=O)CC4)c(=O)c3c2)cc1	20.0	38.7*	-11.2	21.4	6.6	-4.0	15.5	31.5	18.1*	14.1	11.7*
CC(C)C[C@H](NC(=O)c1nc[nH]c1C(=O)NC1CCN(C(=O)OC(C)(C)C)CC1)C(=O)OCc1ccccc1	-15.9	44.3*	-9.9	30.1	7.1	x	25.8	46.2*	19.6*	22.2*	20.8*
O=C(NC1CCCCC1)C(c1ccncc1)N(Cc1ccc2c(c1)OCO2)C(=O)c1ccccn1 (centres undefined)	-18.5	x	x	x	14.9	x	x	x	x	x	x
N#C/C(=C\c1c[nH]c2ccccc12)c1nnc2n1CCCCC2	-0.6	7.9	1.6	-1.5	3.4	0.5	x	x	x	x	x
Cc1nn(Cc2ccccc2Cl)c(C)c1C(=O)N1CCN(c2ccccc2)CC1	1.1	116.3*	12.3	7.0	10.3	6.4	0.7	-3.4	-3.0	-4.6	6.0
CCC(=O)N(Cc1ccc2c(c1)OCO2)Cc1cc2cc(C)ccc2[nH]c1=O	-10.2	x	x	x	14.4	x	x	x	x	x	x
O=[N+]([O-])c1cc([N+](=O)[O-])c2c(=Nc3ccccc3)n(-c3ccccc3)n(O)c2c1	-22.6	45.8*	-1.4	28.1	5.8	x	46.7*	52.3*	46.7*	33.6*	64.9*
CCc1cc[n+](/C(C(=S)Nc2cccc(C)c2)=C(/[O-])c2ccc(C)c([N+](=O)[O-])c2)cc1	13.3	41.7*	-3.0	39.0	-0.1	3.4	4.5	10.8	8.7	14.9	14.7*
O=c1[nH]cnc2c1sc1nc(N3CCCCC3)c3c(c12)CCCC3	34.4	x	x	x	15.0	x	x	x	x	x	x
O=C(O)c1ccc(OCc2cn3ccccc3n2)cc1	16.0	101.2*	x	9.2	3.6	x	2.4	6.8	-1.0	3.0	13.2*
Cc1nn(CC(=O)OCC(=O)NC(C)c2ccccc2)c(C)c1[N+](=O)[O-] (centres undefined)	25.7	91.5*	5.4	17.8	4.8	x	-7.6	-1.2	-7.4	-1.1	6.8
N#C/C(=N/Nc1ccc(OC(F)(F)F)cc1)C(N)=S	-33.6	46.1*	x	26.9	11.7	x	12.5	0.9	-9.6	-2.3	23.4*
N#C/C(=N\Nc1ccc(Cl)cc1)C(=O)c1ccccc1	-41.1	47.3*	-12.1	34.9	16.6	-0.5	19.1	-3.0	6.6	0.7	19.8*
CC(C)Cn1cc(C(=O)N2CCOCC2)c2c3ccccc3n(C)c2c1=O	5.0	-6.9	-0.1	-11.2	7.6	3.8	x	x	x	x	x
O=C1CC(c2ccc(O)c(O)c2)Oc2cc(O)cc(O)c21 (centres undefined)	9.9	x	x	x	15.1	x	x	x	x	x	x
O=S(=O)(Nc1ccc(S(=O)(=O)N2CCCCC2)cc1)c1ccc(F)cc1	32.2	x	x	x	18.6	x	x	x	x	x	x
Oc1ccccc1Nc1nc(NCc2ccccc2)c2ccccc2n1	1.2	36.3*	4.3	-0.4	6.9	x	46.8*	56.3*	44.6*	48.0*	45.4*
CCOC(=O)Nc1nnc(-c2cccc(OC)c2)s1	5.6	48.8*	1.6	15.1	9.3	2.8	8.0	17.9	24.7*	-6.1	7.9
Cc1ccc2cc(C)c3nnc(SCC(=O)NCc4ccccc4)n3c2c1C	-10.6	x	x	x	16.4	x	x	x	x	x	x
Cc1cc(NC(=O)CSc2ccc(Cl)cc2)ccc1NC(=O)c1ccco1	-36.3	x	x	x	8.5	x	x	x	x	x	x
SMILES	EP2 modulator	NPY2 pot ag	NPY-Y1 antag	NPY1 pot ag	PGE2 EP2 inh	NPY-Y2 antag	NPY-Y2 confirm	NPY-Y1 counter	NPY-Y1 agonist 2	CNGC inhibitor	Y2 agonist ctr
NC(=O)c1ccc2nc(NC(=O)c3ccc(N)cc3)sc2c1	-80.6	30.8*	-4.6	23.5	3.9	x	10.8	13.7	17.6*	15.6	18.2*
Cc1cccc2cc(CN(Cc3ccco3)Cc3nnnn3CCc3ccccc3)c(=O)[nH]c12	52.9	x	x	x	9.0	x	x	x	x	x	x
Cc1ccc(OCc2nc(C#N)c(N3CCCCC3)o2)cc1	18.5	-33.9	x	-15.0	14.8	x	x	x	x	x	x
COc1ccc(C(=O)c2c(C)c3ccccc3n2CC(O)CNC(C)C)cc1 (centres undefined)	-14.6	10.2	18.0	-38.0	11.7	14.9	x	x	x	x	x
O=C(COC(=O)CCc1nc2ccccc2c(=O)[nH]1)NCc1ccc(F)cc1	5.5	102.0*	x	-17.3	5.7	x	-2.8	-3.5	-12.8	-2.0	-6.0
O=C1CCC(C(=O)OCc2ccccc2)N1 (centres undefined)	14.3	-21.1	5.9	1.1	6.2	1.2	x	x	x	x	x
COc1ccc2oc(=O)c(C(=O)NNC(=O)c3ccncc3)cc2c1	3.0	x	x	x	6.8	x	x	x	x	x	x
CC(C)n1nccc1C(=O)N1CCc2onc(-c3ccccc3F)c2C1	-50.5	x	x	x	9.4	x	x	x	x	x	x
CCN(CC)S(=O)(=O)c1ccc(/C=C/C(=O)OCC(=O)N(C(C)C)C(C)C)cc1	7.0	47.4*	-1.1	-1.7	3.9	x	-0.6	8.6	-8.4	7.2	5.8

Screening data (PubChem BioAssay)
